Measured values from different studies.
Compare with care: the assays were run in different laboratories.

Structure (SMILES)	assay	system	setting	quantity	value
CCOC(=O)[C@@]12C[C@@H]1[C@@H](n1ccc3c(NC)nc(C#Cc4ccc(Cl)s4)nc31)[C@H](O)[C@@H]2O		male Sprague-Dawley rat, plasma	oral, 10 mg/kg, 15 min	concentration	45.5 ng/mL
Cc1noc(C)c1Cn1cc(N2C(=O)N(Cc3cccc(O)c3)C(C)(C)C2=O)cn1		male Sprague-Dawley rat, plasma	oral, 100 mg/kg, 4 h, single dose	concentration	2.9 ng/mL
CCc1cc(C(=O)NC)c2nccc(N3CCc4c(cc(Cn5ccnc5)cc4-c4cn(C)nc4C(F)(F)F)C3=O)c2c1		male Sprague-Dawley rat, plasma	oral, 50 mg/kg	half-life	36 min
COC(=O)[C@H](N)CSSC[C@@H](N)C(=O)OC	chemical stability	rat, plasma		half-life	8.14 min
Cc1ccc(-c2cc(C(F)(F)F)nn2-c2ccc(S(N)(=O)=O)cc2)cc1		male Sprague-Dawley rat, plasma	oral, 20 mg/kg, 4 h	concentration	1500 nM
COc1cccc(-c2n[nH]c(SCc3ccccn3)n2)c1OC		male Sprague-Dawley rat, plasma	oral, 10 mg/kg, 2 h, single dose	concentration	1160 ng/mL
CC1=C(C(=O)OCc2ccccc2)C(=O)/C(=C\c2cc(C)n(-c3ccccc3C(F)(F)F)c2C)N1	metabolic stability	mouse, liver microsomes	1 µM	half-life	3.1 min
COc1ccc2c(=O)n(C)c(-c3ccccc3)nc2c1		male Sprague-Dawley rat, brain	oral, 30 mg/kg, 30 min, single dose	concentration	20.4 ng/g
CCOC(=O)C1=C(C)N/C(=C/c2cc(C)n(-c3ccc(S(=O)(=O)C(F)(F)F)cc3)c2C)C1=O	metabolic stability	mouse, liver microsomes	1 µM	half-life	30 min
CCc1cc(-c2noc(-c3cc(OC)nc(C4CCCC4)c3)n2)cc(C)c1OC[C@@H](O)CO		Wistar rat, plasma	oral, 10 mg/kg, 24 h, single dose	concentration	350 ng/mL
CCOC(=O)C1=C(C)N/C(=C/c2cc(C)n(-c3ccc(CN(C)C)cc3)c2C)C1=O	metabolic stability	mouse, liver microsomes	1 µM	half-life	56 min
Cc1noc(C)c1Cn1cc(N2C(=O)CN(Cc3cccc(O)c3)C2=O)cn1		male Sprague-Dawley rat, plasma	intravenous, 1 mg/kg, 30 min	concentration	12.1 ng/mL
CCOC(=O)C1=C(C)N/C(=C/c2cc(C)n(-c3ccc(CN4CCCCC4)cc3)c2C)C1=O	metabolic stability	mouse, liver microsomes	1 µM	half-life	29 min
COc1cc2c3c(n(CCCN4CCOCC4)c(=O)c2cc1OC)-c1cc2c(cc1C3=O)OCO2		female Fischer 344 rat, plasma	intravenous, 12 mg/m², single dose	half-life	252 min
Oc1c(Br)cc(Cl)c2cccnc12		Sprague-Dawley rat, plasma	intravenous, 2 mg/kg	half-life	534 min
CCc1cc(OC)c2nccc(N3CCc4c(cc(Cn5ccnc5)cc4-c4cn(C)nc4C(F)(F)F)C3=O)c2c1		male Sprague-Dawley rat, plasma	intravenous, 3 mg/kg	C0	1150 ng/mL
